In publication PMC3915044 (Integrative biology : quantitative biosciences from nano to …, 2013):
“Also recorded” adds a separate entry of the source.

What was measured:
[1] = system: MRC-5 cells; assay: Flow cytometry of fluorescence intensity; format: cell-based, human; conditions: MRC-5, LeuLeuOMe treatment
In short: (§1)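 CL1-0 and MRC-5 cells were loaded with 1 µM carbazole dication for 5 h and exposed to 0, 0.5 or 1 mM lysosomotropic agent. Mean fluorescence was taken at 564–606 nm with 488 nm excitation and expressed as a ratio across treatments; three independent experiments.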

[2] = system: CL1-0 cells; assay: Subcellular localization by epi-fluorescence/confocal microscopy; format: cell-based, human; conditions: for subcellular localization (nucleus versus mitochondria): CL1-0 human lung cancer cells, fluorescence microscopy
[3] = system: normal and cancer cells; assay: Low temperature; format: cell-based; conditions: incubation at 4°C, energy-dependent mechanisms inhibited
In short: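 Cells were precooled at 4°C for 1 h to block energy-dependent uptake, then incubated with 1 µM test compound for 1 h. Cells were co-stained for 10 min with 1 ng ml−1 Hoechst 33342 (membrane-permeant) or Hoechst 33258 (impermeant) as controls. Imaging was by epi-fluorescence microscopy.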

[4] = system: CL1-0 cells; assay: Flow cytometry of fluorescence intensity; format: cell-based, human
In short: as §1

[5] = system: MCF-7 cells; assay: Subcellular localization by fluorescence microscopy; format: cell-based, human; conditions: drug-sensitive MCF-7, 5 µM BMVC
[6] = system: MCF-7/ADR cells; assay: Flow cytometry of relative fluorescence changes; format: cell-based, human; conditions: for relative fluorescence change upon verapamil: 50 µM verapamil (P-glycoprotein inhibition); for relative fluorescence change upon LeuLeuOMe: 0.5 mM LeuLeuOMe
[7] = system: MRC-5 cells; assay: Subcellular localization by epi-fluorescence/confocal microscopy; format: cell-based, human
[8] = system: MCF-7/ADR cells; assay: Subcellular localization by fluorescence microscopy; format: cell-based, human
[9] = system: primary human normal foreskin fibroblast cell line (BJ); assay: Cytoplasmic microinjection; format: cell-based; conditions: BJ cells, 5 min after injection
In short: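 BJ primary foreskin fibroblasts were grown on glass coverslips in EMEM with 10% FBS. At 37°C, the cytoplasm was co-microinjected with 170 µM test compound and 2.5 mg ml−1 Texas Red 70-kDa dextran, which cannot cross nuclear pores. After 5 min incubation, cells were moved to fresh CO2-independent medium and imaged live.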

[10] = Lipophilicity, n-octanol/water partition; format: physicochemical
In short: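 Shake-flask method: n-octanol and water were premixed and left overnight. Test compound was added to the aqueous phase at 500 µM and mixed with an equal volume of n-octanol. Absorbance was measured in each phase, and log P was calculated as log[Ao/Aw].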

[11] = system: MRC-5 cells; assay: Lysosomal membrane permeabilization; format: cell-based, human
[12] = system: CL1-0 cells; assay: Lysosomal membrane permeabilization; format: cell-based, human
[13] = system: normal cells; assay: Effect of lysosomal pH-raising agents on nuclear fluorescence of BMVC; format: cell-based; conditions: agents raise internal pH of lysosomes
[14] = system: MCF-7/ADR cells; assay: Cytotoxicity of doxorubicin; format: cell-based; conditions: Homo sapiens, NCI/ADR-RES, read-out: cytotoxicity IC50

Structure (SMILES): C[n+]1ccc(C=Cc2ccc3[nH]c4ccc(C=Cc5cc[n+](C)cc5)cc4c3c2)cc1.[I-].[I-] [BMVC, 3,6-bis(1-methyl-4-vinylpyridinium) carbazole diiodide]
- BMVC fluorescence intensity change after LeuLeuOMe [1]: increase in the fluorescence intensity
- lysosomal retention / co-localization with LysoTracker ([2]; CL1-0 cancer cells, confocal microscopy): partially colocalized with MitoTracker red, but not LysoTracker red
- subcellular localization (nucleus versus mitochondria) [2]: strong fluorescent signal was observed in the nuclei; also recorded: localize to the nuclei to a greater extent than the mitochondria
- fluorescent signal in cancer cell nuclei upon DNase treatment ([2]; fixed CL1-0 cells, DNase): dramatically reduced
- fluorescent signal in cancer cell nuclei upon RNase treatment ([2]; fixed CL1-0 cells, RNase): moderately reduced
- fluorescence detected in cells at 4°C (uptake) [3]: not detected
- time-dependent fluorescent intensity ([4]; 1 µM BMVC, flow cytometry, CL1-0 compared with MRC-5): significantly higher in CL1-0 than in MRC-5 cells
- BMVC fluorescence change after LeuLeuOMe ([4]; CL1-0, LeuLeuOMe treatment): small increase in BMVC fluorescence
- subcellular localization [5]: released from the lysosomes and entered the nucleus
- relative fluorescence change upon verapamil [6]: without affecting BMVC fluorescence
- relative fluorescence change upon LeuLeuOMe [6]: more than tenfold
- BMVC fluorescence localization after LeuLeuOMe ([7]; MRC-5, 5 µM BMVC 24 h then LeuLeuOMe 0.5 mM 1 h): can be detected in the nucleus
- nuclear fluorescence in fixed and permeabilized cells ([7]; MRC-5 fixed and permeabilized (4% formaldehyde, 0.1% Triton X-100)): strong BMVC fluorescence similar to that in CL1-0 cells
- lysosomal retention / co-localization with LysoTracker ([7]; MRC-5 normal lung cells, confocal microscopy): colocalized with LysoTracker red but not MitoTracker red
- nuclear fluorescence ([7]; MRC-5 normal lung cells, fluorescence microscopy): no fluorescence was observed in the nuclei
- nuclear fluorescence upon LeuLeuOMe treatment ([8]; MCF-7/ADR, LeuLeuOMe, confocal microscopy): increased nuclear BMVC fluorescence
- subcellular localization / lysosomal retention ([8]; drug-resistant MCF-7/ADR): localized to the lysosomes; also recorded: retained in the lysosomes
- localization after microinjection into the cytoplasm [9]: rapidly accumulated in the nuclei

Structure (SMILES): C[n+]1ccc(/C=C/c2ccc3c(c2)c2cc(/C=C/c4cc[n+](C)cc4)ccc2n3CCOCCOCCOCC[N+]2(C)CCCCC2)cc1.[I-].[I-].[I-] [BMVC-8C3O]
- subcellular localization (nucleus versus mitochondria) [2]: localized to both the nucleus and the mitochondria
- lipophilicity (log P), in words [10]: lower lipophilicity

Structure (SMILES): CN1CCN(c2ccc3[nH]c(-c4ccc5[nH]c(-c6ccc(O)cc6)nc5c4)nc3c2)CC1 [Hoechst 33258]
- fluorescence detected in cells at 4°C (uptake) [3]: not detected

Structure (SMILES): CCOc1ccc(-c2nc3ccc(-c4nc5ccc(N6CCN(C)CC6)cc5[nH]4)cc3[nH]2)cc1 [Hoechst 33342]
- fluorescence detected in cells at 4°C (uptake) [3]: readily detected in the cells

Structure (SMILES): COC(=O)[C@H](CC(C)C)NC(=O)[C@@H](N)CC(C)C [LeuLeuOMe, L-leucyl-L-leucine methyl ester]
- lysosomal membrane permeabilization [11]: increases lysosomal membrane permeabilization
- lysosomal membrane permeabilization [12]: increases lysosomal membrane permeabilization

Structure (SMILES): Cl.N [NH4Cl, ammonium chloride]
- effect on nuclear fluorescence of BMVC [13]: increased nuclear fluorescence of BMVC

Structure (SMILES): CCN(CC)CCCC(C)Nc1ccnc2cc(Cl)ccc12 (centres unmarked) [chloroquine]
- effect on nuclear fluorescence of BMVC [13]: increased nuclear fluorescence of BMVC

Structure (SMILES): COc1cccc2c1C(=O)c1c(O)c3c(c(O)c1C2=O)C[C@@](O)(C(=O)CO)C[C@@H]3O[C@H]1C[C@H](N)[C@H](O)[C@H](C)O1 [doxorubicin, reference compound]
- IC50 [14]: ≥ 20 µM
- relative fluorescence change upon verapamil [6]: increased twofold
- relative fluorescence change upon LeuLeuOMe [6]: no difference in doxorubicin fluorescence
